Among the data in ChEMBL document CHEMBL1687802, “An RpoB mutation confers dual heteroresistance to daptomycin and vancomycin in Staphylococcus aureus” (2010) are MIC values, retold here.

Values after ≈ are worked out from the molar mass of the structure shown.

Experiment [1] deals with Staphylococcus aureus. As to the kind of experiment: Antimicrobial activity against methicillin-resistant Staphylococcus aureus N315deltaIP after 24 hrs by Etest method. The format is functional. The gist of the method:
(§1)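 Etest MICs (daptomycin, vancomycin, oxacillin, rifampin) on Mueller-Hinton agar, with the daptomycin medium supplemented with 50 mg/liter Ca2+. Plates were swabbed from a 0.5 McFarland suspension, strips were applied 10 min later, and plates were read after 24 h at 37°C. Strains were pKOR1 allelic-replacement mutants or revertants of N315ΔIP (mecI-inactivated, beta-lactamase plasmid cured) or 10*3d1, grown in BHI broth at 37°C.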

Experiment [2] concerns Staphylococcus aureus. The experiment is described as follows: Antimicrobial activity against methicillin-resistant Staphylococcus aureus N315deltaIP harboring rpoB A621E mutant gene after 24 hrs by Etest method. The format is functional. The gist of the method: as §1
Experiment [3] relates to Staphylococcus aureus. The experiment is described as follows: Antimicrobial activity against methicillin-resistant Staphylococcus aureus N315deltaIP harboring hypothetical protein SA1826 14A mutant after 24 hrs by Etest method. The format is functional. The gist of the method: as §1
For experiment [4], the system named is Staphylococcus aureus. The experiment is described as follows: Antimicrobial activity against methicillin-resistant Staphylococcus aureus N315deltaIP harboring hypothetical protein SA1826 14E mutant gene after 24 hrs by Etest method. The class given is functional. The gist of the method: as §1
Experiment [5] deals with Staphylococcus aureus. As to the kind of experiment: Antimicrobial activity against methicillin-resistant Staphylococcus aureus 10*3d1 harboring hypothetical protein SA1826 14A mutant gene after 24 hrs by Etest method. The format is functional. Conditions: 10*3d1, 24 h. The gist of the method: as §1
The test system of experiment [6] is Staphylococcus aureus. As to the kind of experiment: Antimicrobial activity against methicillin-resistant Staphylococcus aureus 10*3d1 harboring hypothetical protein SA1826 14E mutant gene after 24 hrs by Etest method. The class given is functional. Conditions: 10*3d1, 24 h. The gist of the method:
as §1

Experiment [7] relates to Staphylococcus aureus. As to the kind of experiment: Antimicrobial activity against methicillin-resistant Staphylococcus aureus 10*3d1 harboring hypothetical protein SA1826 14A mutant and rpoB 621A mutant after 24 hrs by Etest method. The class given is functional. Particulars: 10*3d1, 24 h. The gist of the method:
as §1

Experiment [8] concerns Staphylococcus aureus. As to the kind of experiment: Antimicrobial activity against methicillin-resistant Staphylococcus aureus 10*3d1 harboring hypothetical protein SA1826 14A(-) and rpoB 621E mutant gene after 24 hrs by Etest method. The format is functional. Particulars: 10*3d1, 24 h. The gist of the method: as §1
In experiment [9] the test system is Staphylococcus aureus. As to the kind of experiment: Antimicrobial activity against vancomycin-intermediate Staphylococcus aureus MU50 by Etest method. The class given is functional.
Experiment [10] deals with Staphylococcus aureus. The experiment is described as follows: Antimicrobial activity against vancomycin-intermediate Staphylococcus aureus MI by Etest method. The class given is functional.
Experiment [11] concerns Staphylococcus aureus. The experiment is described as follows: Antimicrobial activity against vancomycin-intermediate Staphylococcus aureus MU50-PR selected at 4 mg/L of vancomycin by Etest method. The format is functional.
The test system of experiment [12] is Staphylococcus aureus. The experiment is described as follows: Antimicrobial activity against vancomycin-intermediate Staphylococcus aureus MI-PR selected at 4 mg/L of vancomycin by Etest method. The format is functional.
The subject of experiment [13] is Staphylococcus aureus. The experiment is described as follows: Antimicrobial activity against vancomycin-susceptible Staphylococcus aureus MI-P84 by Etest method.
In experiment [14] the test system is Staphylococcus aureus. The experiment is described as follows: Antimicrobial activity against vancomycin-susceptible Staphylococcus aureus MU50-P35 by Etest method.
For experiment [15], the system named is Staphylococcus aureus. As to the kind of experiment: Antimicrobial activity against methicillin-resistant Staphylococcus aureus 10*3d1 harboring rpoB 621E mutation after 24 hrs by Etest method. Particulars: 10*3d1, 24 h.
Experiment [16] relates to Staphylococcus aureus. The experiment is described as follows: Antimicrobial activity against methicillin-resistant Staphylococcus aureus N315deltaIP harboring rpoB 621A mutant after 24 hrs by Etest method.
Experiment [17] concerns Staphylococcus aureus. As to the kind of experiment: Antimicrobial activity against vancomycin-intermediate Staphylococcus aureus MU50-P35 selected at 4 mg/L of compound by Etest method.
Experiment [18] concerns Staphylococcus aureus. As to the kind of experiment: Antimicrobial activity against vancomycin-intermediate Staphylococcus aureus MU50-PR selected at 4 mg/L of compound by Etest method.
Experiment [19] deals with Staphylococcus aureus. The experiment is described as follows: Antimicrobial activity against vancomycin-intermediate Staphylococcus aureus MI-P84 selected at 4 mg/L of compound by Etest method.
For experiment [20], the system named is Staphylococcus aureus. As to the kind of experiment: Antimicrobial activity against vancomycin-intermediate Staphylococcus aureus MI-PR selected at 4 mg/L of compound by Etest method.

What is called MIC is the least concentration at which growth counts as inhibited. Low readings indicate inhibition by little substance, high ones a need for much substance. Turning to `CCCCCCCCCC(=O)N[C@@H](Cc1c[nH]c2ccccc12)C(=O)N[C@H](CC(N)=O)C(=O)N[C@@H](CC(=O)O)C(=O)N[C@@H]1C(=O)NCC(=O)N[C@@H](CCCN)C(=O)N[C@@H](CC(=O)O)C(=O)N[C@H](C)C(=O)N[C@@H](CC(=O)O)C(=O)NCC(=O)N[C@H](CO)C(=O)N[C@@H]([C@H](C)CC(=O)O)C(=O)N[C@@H](CC(=O)c2ccccc2N)C(=O)O[C@@H]1C`, the MIC came out at 0.38 µg/mL (≈ 0.234 µM) in the experiment with Staphylococcus aureus [1]; 1.5 µg/mL (≈ 0.926 µM) in the experiment with Staphylococcus aureus [2]; 0.25 µg/mL (≈ 0.154 µM) with Staphylococcus aureus [3]; 0.25 µg/mL (≈ 0.154 µM) in the experiment with Staphylococcus aureus [4]; 1.5 µg/mL (≈ 0.926 µM) in the experiment on Staphylococcus aureus [5]; 1.5 µg/mL (≈ 0.926 µM) in the experiment with Staphylococcus aureus [6]. Moreover, the MIC against Staphylococcus aureus [7] amounted to 0.25 µg/mL (≈ 0.154 µM); with Staphylococcus aureus [8], 1.5 µg/mL (≈ 0.926 µM); in the experiment with Staphylococcus aureus [9] it was 2 µg/mL (≈ 1.23 µM); in the experiment on Staphylococcus aureus [10], 2 µg/mL (≈ 1.23 µM); in the experiment on Staphylococcus aureus [11], 2 µg/mL (≈ 1.23 µM); in the experiment with Staphylococcus aureus [12] it was 2 µg/mL (≈ 1.23 µM). Also, the minimal inhibitory concentration (MIC) worked out at 0.5 µg/mL (≈ 0.309 µM) against Staphylococcus aureus [13], 0.5 µg/mL (≈ 0.309 µM) against Staphylococcus aureus [14], 2 µg/mL (≈ 1.23 µM) against Staphylococcus aureus [15] and 0.25 µg/mL (≈ 0.154 µM) against Staphylococcus aureus [16].
Regarding `Cc1onc(-c2ccccc2)c1C(=O)N[C@@H]1C(=O)N2[C@@H]1SC(C)(C)[C@@H]2C(=O)O` [OXACILLIN], the MIC with Staphylococcus aureus [1] was 48 µg/mL (≈ 120 µM); with Staphylococcus aureus [2] it was > 256 µg/mL; in the experiment with Staphylococcus aureus [3] it was > 256 µg/mL; with Staphylococcus aureus [4], > 256 µg/mL; against Staphylococcus aureus [5] it was > 256 µg/mL; in the experiment on Staphylococcus aureus [6], > 256 µg/mL. Further, the MIC in the experiment with Staphylococcus aureus [7], with Staphylococcus aureus [8], against Staphylococcus aureus [15] and in the experiment with Staphylococcus aureus [16] was > 256 µg/mL throughout.
For the molecule `CO[C@H]1/C=C/O[C@@]2(C)Oc3c(C)c(O)c4c(O)c(c(/C=N/N5CCN(C)CC5)c(O)c4c3C2=O)NC(=O)/C(C)=C\C=C\[C@H](C)[C@H](O)[C@@H](C)[C@@H](O)[C@@H](C)[C@H](OC(C)=O)[C@@H]1C` [RIFAMPIN], the MIC against Staphylococcus aureus [1], in the experiment with Staphylococcus aureus [2], against Staphylococcus aureus [3], with Staphylococcus aureus [4], in the experiment on Staphylococcus aureus [5] and against Staphylococcus aureus [6] was 0.006 µg/mL (≈ 0.00729 µM) throughout. Moreover, the MIC against Staphylococcus aureus [7], with Staphylococcus aureus [8], against Staphylococcus aureus [15] and against Staphylococcus aureus [16] was 0.006 µg/mL (≈ 0.00729 µM) throughout.
For the molecule `CN[C@H](CC(C)C)C(=O)N[C@H]1C(=O)N[C@@H](CC(N)=O)C(=O)N[C@H]2C(=O)N[C@H]3C(=O)N[C@H](C(=O)N[C@H](C(=O)O)c4cc(O)cc(O)c4-c4cc3ccc4O)[C@H](O)c3ccc(c(Cl)c3)Oc3cc2cc(c3O[C@@H]2O[C@H](CO)[C@@H](O)[C@H](O)[C@H]2O[C@H]2C[C@](C)(N)[C@H](O)[C@H](C)O2)Oc2ccc(cc2Cl)[C@H]1O` [VANCOMYCIN], the MIC against Staphylococcus aureus [1] is 0.5 µg/mL (≈ 0.345 µM); with Staphylococcus aureus [2] it was 3 µg/mL (≈ 2.07 µM); against Staphylococcus aureus [3], 0.5 µg/mL (≈ 0.345 µM); against Staphylococcus aureus [4], 0.5 µg/mL (≈ 0.345 µM); with Staphylococcus aureus [5], 3 µg/mL (≈ 2.07 µM); in the experiment with Staphylococcus aureus [6], 3 µg/mL (≈ 2.07 µM). Also, the MIC with Staphylococcus aureus [7] was 0.75 µg/mL (≈ 0.518 µM); against Staphylococcus aureus [8], 3 µg/mL (≈ 2.07 µM); against Staphylococcus aureus [9] it was 6 µg/mL (≈ 4.14 µM); against Staphylococcus aureus [17] it was 2 µg/mL (≈ 1.38 µM); against Staphylococcus aureus [18], 6 µg/mL (≈ 4.14 µM); with Staphylococcus aureus [10] it was 7 µg/mL (≈ 4.83 µM). Also, the MIC worked out at 1 µg/mL (≈ 0.69 µM) in the experiment with Staphylococcus aureus [19], 6 µg/mL (≈ 4.14 µM) in the experiment with Staphylococcus aureus [20], 3 µg/mL (≈ 2.07 µM) against Staphylococcus aureus [15] and 0.25 µg/mL (≈ 0.173 µM) with Staphylococcus aureus [16].
